Reference: ChEMBL document CHEMBL1135639, “Array-based structure and gene expression relationship study of antitumor sulfonamides including N-[2-[(4-hydroxyphenyl)amino]-3-pyridinyl]-4-methoxybenzenesulfonamide and N-(3-chloro-7-indolyl)-1,4-benzenedisulfonamide” (J Med Chem, 2002)
“And” between values parts separate entries of the source, which are not always exact repeats. Equal entries are not always repeated.

Legend:
Tubulin = Tubulin (Bos taurus, UniProt Q6B856+Q862L2+Q862F3); test: Inhibitory activity against tubulin polymerization.; format: functional
In short: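 Bovine brain microtubule protein (1 mg/mL) in 0.1 M MES, 1 mM EGTA, 0.5 mM MgCl2, pH 6.8, with 5% DMSO final. Compound at 0.30–100 µM, held 30 min at 4 °C, then warmed to 37 °C with 1 mM GTP. Turbidity followed at 350 nm; the 30 min value is plotted against log concentration. IC50 by least squares, triplicate.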

HCT-116 [1] = test: Effective concentration to inhibit cell proliferation by 50% relative to untreated control cell after 72 hr of continuous exposure in HCT116-C9 cell line; format: functional, cell-based; settings: Homo sapiens, HCT-116, 72 h
HCT-116 [2] = test: Effective concentration to inhibit cell proliferation by 50% relative to untreated control cell after 72 hr of continuous exposure in HCT116-C9 -C1cell line; format: functional, cell-based; settings: Homo sapiens, HCT-116, 72 h
P388 [3] = test: Effective concentration to inhibit cell proliferation by 50% relative to untreated control cell after 72 hr of continuous exposure in P388 cell line; format: functional, cell-based; settings: Mus musculus, P388, 72 h
P388 [4] = test: Effective concentration to inhibit cell proliferation by 50% relative to untreated control cell after 72 hr of continuous exposure in P388/4.0 r-M cell line; format: functional, cell-based; settings: Mus musculus, P388, 72 h
[5] = Relative resistance value as the ratio of IC50 for the resistant cell line to that of parental cell line.; format: functional
In short: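 Ratio of MTT IC50 (72 h exposure) in the resistant subclone to that in the parental line: P388/4.0r-M versus P388, and HCT116-C9-C1 versus HCT116-C9. IC50s come from two triplicate runs each.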

SMILES | IC50 (Tubulin) [nM] | IC50 (HCT-116 [1]) [nM] | IC50 (HCT-116 [2]) [nM] | IC50 (P388 [3]) [nM] | IC50 (P388 [4]) [nM] | Relative resistance [5]
NS(=O)(=O)c1ccc(S(=O)(=O)Nc2cccc3cc[nH]c23)cc1 | > 100000 |  |  |  |  | 
COc1ccc(S(=O)(=O)Nc2cccc3c(Cl)c[nH]c23)cc1 | 9500 | 370 | 2200 | 1200 | 1200 | 
N#Cc1ccc(S(=O)(=O)Nc2cccc3c(Cl)c[nH]c23)cc1 | > 100000 |  |  |  |  | 
COc1ccc(S(=O)(=O)Nc2cccc3cc(Cl)[nH]c23)cc1 | 2100 |  |  |  |  | 
NS(=O)(=O)c1ccc(C(=O)Nc2cccc3c(Cl)c[nH]c23)cc1 | > 100000 |  |  |  |  | 
COc1ccc(S(=O)(=O)Nc2cccnc2Nc2ccc(O)cc2)cc1 [ABT-751] | 2200 | 900 | 960 | 190 | 15000 | 
NS(=O)(=O)c1ccc(S(=O)(=O)Nc2cccc3c(Cl)c[nH]c23)cc1 [INDISULAM] | > 100000 | 210 | 29000 | 610 | 590 | 0.97 and 1.4
